Data reported in ChEMBL document CHEMBL1142349, “Molecular modeling study and synthesis of novel pyrrolo[2,3-d]pyrimidines and pyrrolotriazolopyrimidines of expected antitumor and radioprotective activities” (Bioorg Med Chem, 2008).

Legend:
[1] = tested on: Mus musculus; experiment: Radioprotective activity against gamma-irradiated Swiss albino mouse assessed as increase in blood glutathione level at 150 mg/kg, ip after 7 days relative to control; settings: route intraperitoneal
[2] = tested on: Mus musculus; experiment: Radioprotective activity against gamma-irradiated Swiss albino mouse assessed as increase in blood glutathione level at 150 mg/kg, ip after 7 days; settings: route intraperitoneal
[3] = tested on: Mus musculus; experiment: Radioprotective activity against gamma-irradiated Swiss albino mouse assessed as reduction of plasma lipid peroxide level at 150 mg/kg, ip after 7 days relative to control; type: functional; set-up: scale not given: the % may be the effect or the level left; settings: route intraperitoneal
Outline: (§1)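 Female Swiss albino mice (25–30 g) were dosed ip at 150 mg/kg in CMC every other day ×3 over 7 days. Each dose was given 30 min before 6 Gy whole-body γ-irradiation (Cs-137, 0.86 Gy/min). Mice were fasted 16 h and bled by heart puncture 1 day after the last irradiation. Plasma lipid peroxide was measured as MDA (Yoshioka). Values are mean ± SE, n=8, as % change from control, with t test.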

[4] = tested on: Mus musculus; experiment: Radioprotective activity against gamma-irradiated Swiss albino mouse assessed as reduction of plasma lipid peroxide level at 150 mg/kg, ip after 7 days; type: functional; settings: route intraperitoneal
Outline: as §1

[5] = Cytotoxicity against mouse Ehrlich Ascites carcinoma after 2 hrs by trypan blue exclusion assay; type: functional
Outline: (§2)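 EAC cells at 2.5 × 10^6/ml in saline. Compounds were dissolved in DMSO:saline (7:3). 100 µL cell suspension was mixed with compound and made to 1 mL with saline, giving final 200, 100, 75, 50 and 25 µM. Incubated 2 h at 37 °C. Trypan blue exclusion gave % non-viable cells. IC50 was read from the survival-ratio vs concentration curve.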

[6] = tested on: Ehrlich; experiment: Cytotoxicity against mouse Ehrlich Ascites carcinoma assessed as non viable cells at 50 umol/mL after 2 hrs by trypan blue exclusion assay; type: functional
Outline: as §2

[7] = tested on: Ehrlich; experiment: Cytotoxicity against mouse Ehrlich Ascites carcinoma assessed as non viable cells at 200 umol/mL after 2 hrs by trypan blue exclusion assay; type: functional
Outline: as §2

[8] = tested on: Ehrlich; experiment: Cytotoxicity against mouse Ehrlich Ascites carcinoma assessed as non viable cells at 25 umol/mL after 2 hrs by trypan blue exclusion assay; type: functional
Outline: as §2

[9] = tested on: Ehrlich; experiment: Cytotoxicity against mouse Ehrlich Ascites carcinoma assessed as non viable cells at 100 umol/mL after 2 hrs by trypan blue exclusion assay; type: functional
Outline: as §2

[10] = tested on: Ehrlich; experiment: Cytotoxicity against mouse Ehrlich Ascites carcinoma assessed as non viable cells at 75 umol/mL after 2 hrs by trypan blue exclusion assay; type: functional
Outline: as §2

SMILES	Activity [1]	Activity [2]	Activity [3]	Activity [4]	IC50 [5]	Activity [6]	Activity [7]	Activity [8]	Activity [9]	Activity [10]
NS(=O)(=O)c1ccc(-n2cc(-c3ccccc3)c3/c(=N/C(=O)c4ccc(Cl)cc4)n(NC(=O)c4ccc(Cl)cc4)cnc32)cc1	386%	304 mg/dL	101%	80.3 µmol/mL						
NS(=O)(=O)c1ccc(-n2cc(-c3ccccc3)c3c2ncn2ncnc32)cc1					100 µM	0%	90%	0%	60%	15%
N=c1c2c(-c3ccccc3)cn(-c3ccc(S(N)(=O)=O)cc3)c2ncn1NC(=S)Nc1ccccc1					26.5 µM	60%	100%	50%	95%	80%
N#Cc1c(-c2ccccc2)cn(-c2ccc(S(N)(=O)=O)cc2)c1N					88.8 µM	80%	100%	40%	100%	100%
N#CCc1nc2c3c(-c4ccccc4)cn(-c4ccc(S(N)(=O)=O)cc4)c3ncn2n1					90.2 µM	0%	90%	0%	80%	15%
N#Cc1c(N)nn2cnc3c(c(-c4ccccc4)cn3-c3ccc(S(N)(=O)=O)cc3)c12					> 200 µM	0%	0%	0%	0%	0%
NS(=O)(=O)c1ccc(-n2cc(-c3ccccc3)c3c2ncn2nc(S)nc32)cc1					90.2 µM	0%	80%	0%	80%	20%
CC(=O)NS(=O)(=O)c1ccc(-n2cc(-c3ccccc3)c3c2ncn2nc(C)nc32)cc1					75.8 µM	5%	100%	0%	80%	20%
NS(=O)(=O)c1ccc(-n2cc(-c3ccccc3)c3c2ncn2nc(-c4ccccc4)nc32)cc1					> 200 µM	0%	0%	0%	0%	0%
COc1cccc2c1C(=O)c1c(O)c3c(c(O)c1C2=O)C[C@@](O)(C(=O)CO)C[C@@H]3O[C@H]1C[C@H](N)[C@H](O)[C@H](C)O1 [DOXORUBICIN]					81.5 µM	55%	100%	20%	75%	64%
